How the values were obtained:
[1] = tested on: Human immunodeficiency virus; assay: Antiviral activity against VSV envelope pseudotyped HIV infected in MT2 cells assessed as luminescence measured after 48 hrs by viral entry evaluation assay; format: functional, organism-based; conditions: Human immunodeficiency virus 1, MT2, 48 h
Method in brief: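 VSV-G pseudotyped HIV came from 293T cotransfection (calcium phosphate) of envelope-deleted pNL4.3-Luc-RE plus pcDNA3-VSV. MT-2 cells were infected at 100 000 RLUs or 20 ng p24 per well, with base-2 dilutions up to 100 μM, for 48 h at 37 °C, 5% CO2. NL4.3-Ren infections ran in parallel, with an enfuvirtide reference. Luciferase RLUs were read and IC50 obtained by nonlinear regression.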

[2] = Antiviral activity against HIV1 pNL4.3-Luc infected in MT2 cells assessed as luciferase activity measured after 48 hrs by transfection assay; format: functional, cell-based; conditions: Human immunodeficiency virus 1, MT2, 48 h
Method in brief: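 MT-2 cells were electroporated at 260 V, maximum resistance, with an HIV-1 whole-genome luciferase plasmid (pNL4.3-Luc). They were then treated with base-2 serial dilutions from 0.7 to 100 μM in complete RPMI at 37 °C for 48 h. PMA served as the transactivation reference. Cells were lysed and luciferase RLUs read. IC50 came from nonlinear dose–response regression.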

[3] = Selectivity index, ratio of CC50 for human MT2 cells to IC50 for antiviral activity against VSV envelope pseudotyped HIV infected in MT2 cells by viral entry evaluation assay; format: toxicity, cell-based; conditions: read-out: Selectivity Index
[4] = Selectivity index, ratio of CC50 for human MT2 cells to IC50 for antiviral activity against HIV1 pNL4.3-Luc infected in MT2 cells by transfection assay; format: toxicity, cell-based; conditions: read-out: Selectivity Index
[5] = Selectivity index, ratio of CC50 for human MT2 cells to IC50 for Anti-HIV activity against HIV; format: toxicity; conditions: read-out: Selectivity Index
Method in brief: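 SI = CC50/IC50. […] CC50 came from mock-infected MT-2 cells under the same conditions, read by CellTiter Glo. Both are means of at least three independent experiments, fitted by nonlinear regression.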

Row | Molecule | IC50 [1] [nM] | IC50 [2] [nM] | selectivity ratio [3] | selectivity ratio [4] | selectivity ratio [5]
1 | CC(=O)O[C@H]1C=C([C@H](C)[C@H]2CC(C)=C(C)C(=O)O2)[C@@]2(C)CC[C@H]3[C@@H](C[C@@H](O)[C@]45C=C[C@H](OO4)C(=O)[C@]35C)[C@@]12O | 3200 | 1970 | 1.64 | 1.02 | –
2 | CC(=O)O[C@H]1C=C([C@H](C)[C@H]2CC(C)=C(C)C(=O)O2)[C@@]2(C)CC[C@H]3[C@@H](C[C@H]4O[C@]45CC=CC(=O)[C@]35C)[C@@]12O | – | – | 2.66 | – | 10.6
3 | C=C1C(=O)O[C@@H]([C@@H](C)[C@]2(O)C[C@H](OC(C)=O)[C@]3(O)[C@@H]4C[C@H]5O[C@]56CC=CC(=O)[C@]6(C)[C@H]4CC[C@@]32C)C[C@@]1(C)O | – | – | – | – | > 8
4 | C=C1C(=O)O[C@@H]([C@@H](C)[C@]2(O)C[C@H](OC(C)=O)[C@]3(O)[C@@H]4C[C@H]5O[C@]56CC=CC(=O)[C@]6(C)[C@H]4CC[C@@]32C)C[C@]1(C)O | – | – | – | – | > 5.3
5 | C[C@H](Cn1cnc2c(N)ncnc21)OCP(=O)(O)O [TENOFOVIR ANHYDROUS] | – | – | – | – | 333
6 | enfuvirtide | > 1000 | 10 | 66.7 | – | –

— ChEMBL document CHEMBL4831539, “Withanolide-Type Steroids from Physalis nicandroides Inhibit HIV Transcription” (J Nat Prod, 2021)
